Hits are enriched below; roughly 2.6% of the tested compounds scored in any of these assays.
SENP8 block-1: blocks human SENP8 cleavage of Nedd8 substrate | Q96LD8 | recombinant SENP8, Nedd8 substrate fluorescence | inhibition, % at 20 µM | 0.64% of 360,000 active; in the data active = inhibition mostly above about 40%, no sharp cut-off; inactive = mostly below about 27%
SENP6 inh: inhibitors of human SENP6 protease. Q9GZR1. Recombinant SENP6 catalytic domain, aminoluciferin luminescence. inhibition, % at 10 µM. 1.8% of 330,000 active. AID 2599;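 active = inhibition above about 50% at the single tested dose, limit read from the data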;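 also: plate controls were DMSO wells with enzyme for no effect and DMSO wells lacking enzyme for full effect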
Target sequence (Q9GZR1 628-1112 limits assumed): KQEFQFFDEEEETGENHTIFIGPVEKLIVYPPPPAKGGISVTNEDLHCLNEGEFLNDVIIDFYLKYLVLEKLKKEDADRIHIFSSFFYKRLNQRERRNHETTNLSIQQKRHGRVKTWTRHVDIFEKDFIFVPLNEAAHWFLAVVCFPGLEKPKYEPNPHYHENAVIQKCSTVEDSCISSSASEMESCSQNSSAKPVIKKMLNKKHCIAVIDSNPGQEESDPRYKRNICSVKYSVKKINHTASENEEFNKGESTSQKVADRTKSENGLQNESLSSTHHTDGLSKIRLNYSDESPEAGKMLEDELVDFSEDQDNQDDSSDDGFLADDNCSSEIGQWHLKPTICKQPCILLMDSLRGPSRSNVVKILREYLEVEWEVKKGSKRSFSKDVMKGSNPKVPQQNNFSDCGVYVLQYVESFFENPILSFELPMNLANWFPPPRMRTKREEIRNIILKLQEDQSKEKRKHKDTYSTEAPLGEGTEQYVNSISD
SENP8 block-2: inhibitors of human SENP8 protease; Q96LD8; purified SENP8, Z-RLRGG-aminoluciferin cleavage, luminescence; inhibition, % at 10 µM; 1.2% of 330,000 active; AID 2540; in the data active = inhibition above about 50%
SENP1 FRET inh: inhibitors of human SENP1 SUMO protease catalytic domain. Q9P0U3. inhibition, % at 10 µM. 0.21% of 360,000 active. AID 624204. recombinant SENP1 catalytic domain, CyPet-SUMO1-YPet FRET cleavage;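 active = inhibition at least 30% at 10 µM, raw YFP signal under a set limit, fluorescence ratio 0.5 to 1.5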;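 also: 0% = enzyme with DMSO and 100% = no enzyme wells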
Target sequence (Q9P0U3 419-644 limits assumed): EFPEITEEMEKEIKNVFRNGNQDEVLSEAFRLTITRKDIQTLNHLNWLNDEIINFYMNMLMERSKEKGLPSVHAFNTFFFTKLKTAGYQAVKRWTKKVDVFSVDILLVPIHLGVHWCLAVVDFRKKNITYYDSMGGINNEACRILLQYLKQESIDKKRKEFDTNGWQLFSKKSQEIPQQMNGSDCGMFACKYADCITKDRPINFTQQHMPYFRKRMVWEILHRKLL
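material = recombinant human SENP1 catalytic domain, His6-tagged | quantity = 20 pM enzyme | reagent = 25 nM SUMO1 FRET substrate | compound dosing = 10 µM single point, 0.5% DMSO | timing = 50 min enzyme reaction, room temperature, light-protected | detection = FRET, CFP and YFP emission | control set = no-enzyme low, enzyme-DMSO high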
SENP7 block: blocks the human protease SENP7; Q9BQF6; recombinant SENP7, Z-RLRGG-aminoluciferin luminescence, 40 min; inhibition, % at 5 µM; 1.5% of 330,000 active; AID 434973;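 active = inhibition above about 50% at the single test dose, limit read from the data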;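 also: plate controls were DMSO with enzyme for no effect and no enzyme buffer wells for full effect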
Platelet DG rel: modulates dense granule release in human platelets. human platelet-rich plasma, SFLLRN dense granule ATP release, luminescence. inhibition, %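 (compounds screened at 7.5 µM in platelet-rich plasma)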. 0.22% of 300,000 active;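 active = mean replicate score, as percent of positive control, at or above 50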
SENP8 confirm: human SENP8 inhibition, confirmed. Recombinant SENP8, Z-RLRGG-aminoluciferin luminescence, 60 min. 40% of 6,200 active. shares compounds with SENP7 block. AID 488912. inhibition, % at 12.5 µM;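 active = mean inhibition across replicates above about 50%, limit read from the data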
SENP6 conf: human SENP6 inhibition, confirmed | 58% of 6,200 active | shares compounds with SENP7 block | inhibition, % at 12.5 µM | AID 488915 | recombinant SENP6, Z-RLRGG-aminoluciferin luminescence
SENP7 confirm: human SENP7 inhibition, confirmed. recombinant SENP7, Z-RLRGG-aminoluciferin luminescence, 40 min. shares compounds with SENP7 block. 69% of 6,200 active. AID 488917. inhibition, % at 12.5 µM
Casp3 select: caspase-3 inhibition (SENP selectivity assay). shares compounds with SENP7 block. purified caspase-3, Z-DEVD-aminoluciferin luminescence, 60 min. inhibition, % at 12.5 µM. 60% of 6,200 active;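 active = mean inhibition above about 50%, limit read from the data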;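 also: plate controls were enzyme with DMSO for no effect and wells without caspase-3 for full effect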
SENP luc ctr: interferes with luciferase luminescence in SENP counter-screen. shares compounds with SENP7 block. Pre-incubated SENP8/Z-RLRGG-aminoluciferin, luciferase luminescence interference. inhibition, % at 12.5 µM. 39% of 6,200 active;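 active = mean inhibition above about 50% when retested at one dose, limit read from the data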;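 also: plate controls were DMSO wells with completed reaction for no effect and substrate without enzyme for full effect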
The depositor's hits bear a star; ? = inconclusive; . = no result given.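 The calls were made as follows, unless noted: active = mean inhibition above about 50% in the one-dose retest (limit read from the data); inactive = the rest.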

SMILES	SENP8 block-1	SENP6 inh	SENP8 block-2	SENP1 FRET inh	SENP7 block	Platelet DG rel	SENP8 confirm	SENP6 conf	SENP7 confirm	Casp3 select	SENP luc ctr
CCOC(=O)c1c(C)[nH]c(N=Nc2cccc(C)c2)c1C	26.5	62.4*	49.8	0.0	2.1	3.4	48.7	62.7*	78.2*	28.0	15.4
Cc1ccc(N/C=C/C(=O)c2cccs2)cc1C	-142.9	87.8*	85.1*	-23.5	83.1*	16.2	90.7*	91.5*	99.5*	84.0*	85.1*
Cc1ccc(-c2nc(-c3ccccc3)no2)c(Cl)c1	-2.8	98.3*	97.0*	0.7	100.1*	19.3	95.8*	98.7*	102.2*	96.8*	82.6*
CCOC(=O)N/N=C\c1ccc(OC(=O)c2ccc3c(c2)OCO3)cc1	8.8	66.3*	57.8*	2.7	72.0*	10.6	-13.8	-12.9	12.7	2.6	22.5
O=C(Nc1ccc2c(c1)OCO2)c1c(F)cccc1F	11.5	29.2	-6.7	-2.3	7.7	-3.2	.	.	.	.	.
O=c1cc(CSc2nnc(Nc3ccccc3F)s2)nc2sccn12	-0.4	-18.1	-6.0	-1.3	-10.1	2.4	.	.	.	.	.
NC(c1ccccc1)c1csc(Nc2ccc(C(=O)NCCCO)cn2)n1 (stereo not drawn)	-309.8	.	.	-0.2	.	.	.	.	.	.	.
O=C(NCCCN1CCOCC1)c1sc2cc(Cl)ccc2c1Cl	11.8	-24.0	-3.6	1.8	-5.3	-0.6	.	.	.	.	.
O=C(/C=C/c1cccc(F)c1)N1CCc2ccccc21	31.0	74.0*	72.1*	-0.4	94.5*	36.7	-24.5	-13.8	-3.3	-6.1	-6.7
CCOC(=O)CCCCCC(=O)Nc1ccc2c(c1)CC(=O)N([C@H](C)CO)C[C@H](C)[C@H](CN(C)S(=O)(=O)c1ccc(OC)cc1)O2	0.6	6.2	3.3	-3.3	5.8	.	.	.	.	.	.
COc1ccc(NC(=O)Nc2ccc(N(C)C)cc2)cc1	17.2	80.7*	47.2	3.2	76.9*	16.6	24.3	69.9*	89.9*	85.3*	13.6
Cc1cnc(=O)[nH]c1SCc1ccccc1F	16.7	-1.6	-19.9	3.7	-13.7	5.9	.	.	.	.	.
CCCN1CCN(CCCNC(=S)Nc2ccc3nc(N4CCN(CC)CC4)cc(C)c3c2)CC1	-327.3	88.6*	-6.2	-8.7	-9.0	-12.3	-7.4	-7.3	-0.1	-0.2	-10.3
Nc1ccc(-c2cc3ccccc3c(=O)o2)cc1	-478.0	52.5*	40.6	-25.3	26.3	.	43.9	45.1	77.0*	54.6*	1.3
O=C(NCCCN1CCOCC1)c1sc2cc([N+](=O)[O-])ccc2c1Cl	13.4	62.4*	4.9	3.5	-1.5	8.5	-7.7	-5.3	-9.4	4.5	0.1
COc1ccc(-c2c(-c3cc(OC)cc(OC)c3)n(C)c3ccc(Br)cc23)cc1	-484.9	-7.5	0.8	-0.1	-6.1	.	.	.	.	.	.
Nc1ncnc2c1ncn2[C@@H]1O[C@H](C(=O)NS(=O)(=O)c2cccs2)[C@@H](O)[C@H]1O	34.6	.	.	1.7	.	.	.	.	.	.	.
CCOc1ccc(C(=O)Nc2cccc(C)n2)cc1	18.8	87.3*	79.9*	2.5	91.4*	30.0	-9.4	83.4*	98.3*	94.3*	87.3*
COc1ccc(-c2cc(-c3ccccc3)no2)cc1	16.1	96.5*	91.9*	0.1	100.2*	?	8.5	81.4*	85.6*	76.1*	48.6
CCCOc1ccc(/C=N/NC(=O)C(=O)Nc2ccccn2)cc1	-21.5	15.6	-1.8	-0.9	6.6	12.4	.	.	.	.	.
N/C(=N/OCc1cccc([N+](=O)[O-])c1)c1nonc1N	0.5	-22.3	-7.9	-0.3	-4.6	.	.	.	.	.	.
Cn1nc(/C=C/c2ccccc2)ccc1=O	-396.3	54.2*	41.3	1.9	57.8*	12.2	28.4	31.6	75.7*	76.5*	55.0*
O=C(Nc1ccc(Cl)cc1)c1ccc2ncsc2c1	-29.9	-4.7	-1.9	-9.2	1.8	.	.	.	.	.	.
Cc1occc1C(=O)O/N=C(\N)c1ccccc1	10.6	94.1*	90.8*	-3.6	93.3*	72.5*	94.4*	95.0*	101.9*	98.1*	94.0*
Fc1ccc(-c2noc(-c3ccc4c(c3)CCO4)n2)cc1	4.8	78.5*	67.5*	0.2	96.2*	7.0	23.8	53.1*	48.0	71.2*	36.5
SMILES	SENP8 block-1	SENP6 inh	SENP8 block-2	SENP1 FRET inh	SENP7 block	Platelet DG rel	SENP8 confirm	SENP6 conf	SENP7 confirm	Casp3 select	SENP luc ctr
Cc1ccccc1C(=O)O/N=C(\N)c1ccc([N+](=O)[O-])cc1	12.3	1.6	1.4	0.1	-7.0	-13.2	.	.	.	.	.
Cc1ccc(S(=O)(=O)NCc2ccccc2)cc1C(=O)N1CCN(S(=O)(=O)c2ccccc2)CC1	9.0	-3.4	6.4	-0.3	-3.5	.	.	.	.	.	.
O=c1c2ccccc2oc2ccc(-c3ccc4cc[nH]c4c3)cc12	-17.8	50.3*	53.1*	1.1	61.7*	.	-10.0	3.8	7.5	3.0	-1.7
N/C(=N\OC(=O)c1ccccc1F)c1cccc([N+](=O)[O-])c1	19.3	13.1	34.1	0.5	63.6*	-8.3	24.2	43.7	77.6*	51.2*	43.3
Cc1cc(NC(=O)c2ccco2)sc1C	-7.5	82.7*	67.7*	0.9	76.2*	.	5.9	60.3*	86.0*	80.9*	67.0*
CC1=NN(C(N)=S)C(=O)C1N=Nc1ccccc1 (stereo not drawn)	22.8	71.9*	59.0*	4.3	52.8*	-7.6	18.9	54.8*	14.4	35.3	0.4
Cc1nc2cc(-c3ccc(Br)cc3)[nH]n2c(=O)c1Cl	-3.4	81.6*	74.5*	-2.4	26.5	0.2	-0.1	2.1	3.4	11.1	10.1
Cc1ccc(-c2nc(-c3ccccc3)no2)cc1	6.1	63.1*	96.3*	-1.2	98.1*	18.9	77.6*	86.4*	94.7*	90.9*	50.4*
Cc1ccc(Nc2nnc(SCC(=O)NCCN3C(=O)CSC3=O)s2)cc1C	8.3	24.7	46.5	1.0	53.0*	9.1	51.2*	46.0	77.8*	63.5*	55.2*
Cc1ccc(C(=O)NN=Cc2ccc3c(c2)OCO3)cc1	-127.4	.	.	1.2	.	.	.	.	.	.	.
